Assay [1] addresses Sodium-dependent dopamine transporter (Rattus norvegicus, UniProt P23977). Put plainly: Inhibition of [3H]WIN-35428 binding to the dopamine transporter in rat striata.
The target of assay [2] is Norepinephrine transporter (Rattus norvegicus, UniProt Q9WTR4). Nature of the assay: Inhibition of [3H]nisoxetine binding to the norepinephrine transporter in rat midbrain.
The target in assay [3] is Monoamine transporters; Norepinephrine & serotonin (Rattus norvegicus) (UniProt P31652+Q9WTR4). Nature of the assay: Selectivity for norepinephrine and serotonin transporters. Format: protein assay. The procedure, abridged: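 The NE/5-HT IC50 ratio is derived from IC50 values from two binding assays in rat brain. One is [3H]nisoxetine binding in midbrain (NE transporter). The other is [3H]paroxetine binding in frontal cortex (5-HT transporter).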

Assay [4] deals with Monoamine transporters; serotonin & dopamine (Rattus norvegicus) (UniProt P31652+P23977). Put plainly: Selectivity for dopamine and serotonin transporters. It is filed as protein assay.
Assay [5] concerns the target Sodium-dependent serotonin transporter (Rattus norvegicus, UniProt P31652). Put plainly: Inhibition of [3H]paroxetine binding to serotonin transporter in rat frontal cortex. Format: tissue-based.

Sequence of Sodium-dependent dopamine transporter (P23977 whole entry): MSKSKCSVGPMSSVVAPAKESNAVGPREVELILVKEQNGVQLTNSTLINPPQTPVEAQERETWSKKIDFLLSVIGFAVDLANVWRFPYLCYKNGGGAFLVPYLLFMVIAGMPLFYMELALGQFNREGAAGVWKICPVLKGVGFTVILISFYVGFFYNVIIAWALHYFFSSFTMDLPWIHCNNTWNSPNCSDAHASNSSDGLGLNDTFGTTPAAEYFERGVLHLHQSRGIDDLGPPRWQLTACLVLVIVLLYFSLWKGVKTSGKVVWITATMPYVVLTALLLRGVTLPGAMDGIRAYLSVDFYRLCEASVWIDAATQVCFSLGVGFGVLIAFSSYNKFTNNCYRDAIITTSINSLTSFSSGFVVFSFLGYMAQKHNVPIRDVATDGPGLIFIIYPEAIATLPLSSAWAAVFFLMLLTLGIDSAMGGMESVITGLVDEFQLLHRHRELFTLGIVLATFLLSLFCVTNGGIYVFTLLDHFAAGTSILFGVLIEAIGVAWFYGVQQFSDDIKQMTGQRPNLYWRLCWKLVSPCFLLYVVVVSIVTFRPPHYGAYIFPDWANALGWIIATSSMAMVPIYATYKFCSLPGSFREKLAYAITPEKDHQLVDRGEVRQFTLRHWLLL
Sequence of Monoamine transporters; serotonin & dopamine (Rattus norvegicus) (P23977 whole entry, looked up): as the sequence (P23977 whole entry) above
Sequence of Monoamine transporters; serotonin & dopamine (Rattus norvegicus) (P31652 whole entry, looked up): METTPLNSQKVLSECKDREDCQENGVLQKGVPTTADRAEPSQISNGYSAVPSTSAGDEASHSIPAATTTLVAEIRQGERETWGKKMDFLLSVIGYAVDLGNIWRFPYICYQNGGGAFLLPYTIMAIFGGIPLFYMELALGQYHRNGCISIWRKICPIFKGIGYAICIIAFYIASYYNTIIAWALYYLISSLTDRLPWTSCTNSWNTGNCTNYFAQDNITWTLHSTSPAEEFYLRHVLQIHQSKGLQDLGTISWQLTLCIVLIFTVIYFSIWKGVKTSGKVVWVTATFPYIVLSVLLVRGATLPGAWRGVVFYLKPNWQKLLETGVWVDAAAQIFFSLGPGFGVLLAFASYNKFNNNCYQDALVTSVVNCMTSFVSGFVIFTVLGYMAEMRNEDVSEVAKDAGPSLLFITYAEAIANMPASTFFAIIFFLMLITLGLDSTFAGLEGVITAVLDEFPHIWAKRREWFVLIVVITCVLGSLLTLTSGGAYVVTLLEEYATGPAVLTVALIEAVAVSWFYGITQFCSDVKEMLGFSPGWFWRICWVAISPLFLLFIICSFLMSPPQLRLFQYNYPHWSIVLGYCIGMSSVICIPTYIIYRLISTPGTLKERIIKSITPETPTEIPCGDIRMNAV
Sequence of Norepinephrine transporter (Q9WTR4 whole entry): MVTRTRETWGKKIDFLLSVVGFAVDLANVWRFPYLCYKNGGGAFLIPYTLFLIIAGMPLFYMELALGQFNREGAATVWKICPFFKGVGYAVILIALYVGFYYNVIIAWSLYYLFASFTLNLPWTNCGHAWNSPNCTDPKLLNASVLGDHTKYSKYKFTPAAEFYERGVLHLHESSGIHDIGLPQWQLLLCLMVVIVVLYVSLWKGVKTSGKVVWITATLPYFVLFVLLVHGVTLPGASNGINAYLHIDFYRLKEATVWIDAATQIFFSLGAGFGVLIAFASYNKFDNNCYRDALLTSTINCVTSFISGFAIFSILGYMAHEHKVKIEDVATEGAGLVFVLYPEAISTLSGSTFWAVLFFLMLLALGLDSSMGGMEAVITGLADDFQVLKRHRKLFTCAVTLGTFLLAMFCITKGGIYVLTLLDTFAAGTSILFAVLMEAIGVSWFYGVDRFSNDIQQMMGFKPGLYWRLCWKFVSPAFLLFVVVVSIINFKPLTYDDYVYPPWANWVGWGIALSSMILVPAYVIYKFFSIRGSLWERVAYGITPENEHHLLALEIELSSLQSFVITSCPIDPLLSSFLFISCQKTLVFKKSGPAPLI
Sequence of Sodium-dependent serotonin transporter (P31652 whole entry): as the sequence (P31652 whole entry, looked up) above

For `CCc1ccc(C2CC3CCC(N3)C2C(=O)OC)cc1` (stereo not given), the results for the IC50 in assay [1] and in assay [2] were 49.9 nM and 122 nM, respectively. Moreover, the Ratio in assay [3] was 15; in assay [4], 6.1.
As to `C/C=C\c1ccc(C2CC3CCC(C2C(=O)OC)N3C)cc1` (stereo not given), the IC50 in assay [1] was determined as 15 nM; in assay [2], 2800 nM; in assay [5], 7.09 nM. The Ratio in assay [3] came out at 395; in assay [4] it was 2.1.
Turning to `C=CCc1ccc(C2CC3CCC(C2C(=O)OC)N3C)cc1` (stereo not given), the IC50 is 32.8 nM in assay [1], 2480 nM in assay [2] and 28.4 nM in assay [5]. Moreover, the Ratio is 87 in assay [3] and 1.16 in assay [4].
Taken in the same sequence, the figures for `COC(=O)C1C(c2ccc(C(C)C)cc2)CC2CCC1N2C` (stereo not given) were 597 nM, 75000 nM, 191 nM, 392 and 3.1.
On the same counts, the results for `CCCc1ccc(C2CC3CCC(N3)C2C(=O)OC)cc1` (stereo not given) are 212 nM, 532 nM, 26 nM, 21 and 8.2.
For `CCCc1ccc(C2CC3CCC(C2C(=O)OC)N3C)cc1` (stereo not given), the IC50 turned out to be 68.5 nM in assay [1] and 3920 nM in assay [2]. Also, the values for the Ratio in assay [3] and in assay [4] were 56 and 0.97, respectively.
With `C/C=C/c1ccc(C2CC3CCC(C2C(=O)OC)N3C)cc1` (stereo not given), the IC50 came to 5.29 nM in assay [1] and 1590 nM in assay [2]. For the same molecule, the Ratio is 140 in assay [3] and 0.46 in assay [4].
As to `COC(=O)C1C2CCC(CC1c1ccc(C(C)C)cc1)N2` (stereo not given), the IC50 in assay [1] was 320 nM. The Ratio in assay [3] amounted to 21.
In the case of `CCc1ccc(C2CC3CCC(C2C(=O)OC)N3C)cc1` (stereo not given), the half-maximal inhibitory concentration (IC50) in assay [1] stood at 55 nM; in assay [2], 4030 nM. In addition, the values for the Ratio in assay [3] and in assay [4] were 142 and 1.9, respectively.
As to `C=CCc1ccc(C2CC3CCC(N3)C2C(=O)OC)cc1` (stereo not given), the half-inhibitory concentration (IC50) stood at 56.5 nM in assay [1], 89.7 nM in assay [2] and 6.2 nM in assay [5]. The Ratio in assay [3] worked out at 15; in assay [4] it was 9.1.
On the same counts, the results for `COC(=O)[C@@H]1C2CCC(C[C@@H]1OC(=O)c1ccccc1)N2` (stereo not given in full) are 206 nM, 139 nM, 127 nM, 1.1 and 1.6.
In the case of `C#Cc1ccc(C2CC3CCC(N3)C2C(=O)OC)cc1` (stereo not given), the results for the concentration for half-maximal inhibition (IC50) in assay [1], in assay [2] and in assay [5] were 1.24 nM, 21.8 nM and 1.59 nM, respectively. Moreover, the Ratio in assay [3] worked out at 13.7; in assay [4] it was 0.78.
As for `CC#Cc1ccc(C2CC3CCC(C2C(=O)OC)N3C)cc1` (stereo not given), the IC50 in assay [1] was 2.37 nM; in assay [2], 820 nM. The Ratio in assay [3] was 52; in assay [4] it was 0.15.
Consider `CC#Cc1ccc(C2CC3CCC(N3)C2C(=O)OC)cc1` (stereo not given), for which the IC50 in assay [1] worked out at 6.11 nM; in assay [2], 116 nM; in assay [5] it was 3.16 nM. The Ratio in assay [3] worked out at 37; in assay [4], 1.93.
In the case of `C=Cc1ccc(C2CC3CCC(C2C(=O)OC)N3C)cc1` (stereo not given), the IC50 in assay [1] stood at 1.24 nM; in assay [2] it was 78 nM; in assay [5], 9.5 nM. The Ratio in assay [3] was found to be 8.2; in assay [4], 0.13.
For the molecule `C#Cc1ccc(C2CC3CCC(C2C(=O)OC)N3C)cc1` (stereo not given), the IC50 in assay [1] amounted to 1.2 nM; in assay [2] it was 83.2 nM; in assay [5], 4.4 nM. The results for the Ratio in assay [3] and in assay [4] were 19 and 0.27, respectively.
Taken in the same sequence, the figures for `C=C(C)c1ccc(C2CC3CCC(N3)C2C(=O)OC)cc1` (stereo not given) were 23 nM, 144 nM, 0.6 nM, 240 and 38.
In the case of `C=C(C)c1ccc(C2CC3CCC(C2C(=O)OC)N3C)cc1` (stereo not given), the half-inhibitory concentration (IC50) in assay [1] was found to be 14.1 nM; in assay [2] it was 1330 nM. In addition, the Ratio worked out at 425 in assay [3] and 4.6 in assay [4].
With `C/C=C\c1ccc(C2CC3CCC(N3)C2C(=O)OC)cc1` (cis isomer), the IC50 in assay [1] amounted to 31.6 nM; in assay [2] it was 147 nM; in assay [5], 1.15 nM. In addition, the Ratio in assay [3] was found to be 128; in assay [4], 28.
`C=Cc1ccc(C2CC3CCC(N3)C2C(=O)OC)cc1` (stereo not given): the IC50 in assay [1] was 1.73 nM; in assay [2], 14.9 nM. Also, the figures for the Ratio in assay [3] and in assay [4] were 6.6 and 0.77, respectively.
For `C/C=C/c1ccc(C2CC3CCC(N3)C2C(=O)OC)cc1` (trans isomer), the IC50 in assay [1] was 28.6 nM; in assay [2] it was 54 nM; in assay [5], 1.3 nM. Besides, the figures for the Ratio in assay [3] and in assay [4] were 42 and 22, respectively.
